Results reported in ChEMBL document CHEMBL3351267, “Curcuminoid derivatives enhance telomerase activity in an in vitro TRAP assay” (Bioorg Med Chem Lett, 2014).
The source made the active and inactive calls. The calls are words filed in the database; no cut-off is given here.

What was measured:
[1] = molecular target: Telomerase reverse transcriptase (Homo sapiens) (UniProt O14746); assay: Activation of human telomerase activity expressed in HEK293T cells incubated for 30 mins by modified TRAP assay; format: cell-based; conditions: HEK-293T
Outline: (§1)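 Telomerase came from crude lysate of HEK293T cells transfected with hTERT and hTR plasmids. MTS primer and compound were incubated in telomerase reaction buffer at 30 °C for 30 min, then removed by two phenol–chloroform extractions. Products were ethanol-precipitated, PCR-amplified with FAM-tagged primer, run on 8% non-denaturing acrylamide and phosphorimaged. Accumulated product intensity was averaged over three independent experiments.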

[2] = molecular target: Telomerase reverse transcriptase (Homo sapiens) (UniProt O14746); assay: Activation of human telomerase activity expressed in HEK293T cells at 60 uM incubated for 30 mins by modified TRAP assay; format: cell-based; conditions: HEK-293T; outline: as §1
[3] = molecular target: Telomerase reverse transcriptase (Homo sapiens) (UniProt O14746); assay: Activation of human telomerase activity expressed in HEK293T cells at 20 to 60 uM incubated for 30 mins by modified TRAP assay; format: cell-based; conditions: HEK-293T; outline: as §1
[4] = molecular target: Telomerase reverse transcriptase (Homo sapiens) (UniProt O14746); assay: Activation of human telomerase activity expressed in HEK293T cells assessed as increase in telomer products intensity incubated for 30 mins by modified TRAP assay; format: cell-based; conditions: HEK-293T; outline: as §1
[5] = molecular target: Telomerase reverse transcriptase (Homo sapiens) (UniProt O14746); assay: Activation of human telomerase activity expressed in HEK293T cells at 60 uM incubated for 30 mins by modified TRAP assay and phosphorimage analysis; format: cell-based; conditions: HEK-293T; outline: as §1
[6] = molecular target: Telomerase reverse transcriptase (Homo sapiens) (UniProt O14746); assay: Activation of human telomerase activity expressed in HEK293T cells assessed as increase in telomer products length incubated for 30 mins by modified TRAP assay; format: cell-based; conditions: HEK-293T; outline: as §1
[7] = molecular target: Telomerase reverse transcriptase (Homo sapiens) (UniProt O14746); assay: Activation of human telomerase activity expressed in HEK293T cells incubated for 30 mins by modified TRAP assay and phosphorimage analysis; format: cell-based; conditions: HEK-293T; outline: as §1
[8] = molecular target: Telomerase reverse transcriptase (Homo sapiens) (UniProt O14746); assay: Activation of human telomerase activity expressed in HEK293T cells assessed as increase in telomer products length at 40 uM by modified TRAP assay and phosphorimage analysis; format: cell-based; conditions: HEK-293T, TDE = time-dependent effect
Outline: (§2)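 This was a time course at 40 µM compound, with the compound-free set run in parallel. The telomerase source was lysate of HEK293T cells transfected with hTERT/hTR. Reactions ran at 30 °C, and 100 µl was withdrawn at set times and heat-stopped at 95 °C for 10 min. Products were purified, PCR-amplified with FAM primer, and separated on 8% non-denaturing gel with phosphorimaging. Intensities came from three independent experiments.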

[9] = molecular target: Telomerase reverse transcriptase (Homo sapiens) (UniProt O14746); assay: Activation of human telomerase activity expressed in HEK293T cells assessed as increase in telomer products intensity at 40 uM by modified TRAP assay and phosphorimage analysis; format: cell-based; conditions: HEK-293T, TDE = time-dependent effect; outline: as §2
Thermus aquaticus = assay: Inhibition of Thermus aquaticus DNA polymerase at 5 uM

Chain of Telomerase reverse transcriptase (Homo sapiens) (O14746 whole entry): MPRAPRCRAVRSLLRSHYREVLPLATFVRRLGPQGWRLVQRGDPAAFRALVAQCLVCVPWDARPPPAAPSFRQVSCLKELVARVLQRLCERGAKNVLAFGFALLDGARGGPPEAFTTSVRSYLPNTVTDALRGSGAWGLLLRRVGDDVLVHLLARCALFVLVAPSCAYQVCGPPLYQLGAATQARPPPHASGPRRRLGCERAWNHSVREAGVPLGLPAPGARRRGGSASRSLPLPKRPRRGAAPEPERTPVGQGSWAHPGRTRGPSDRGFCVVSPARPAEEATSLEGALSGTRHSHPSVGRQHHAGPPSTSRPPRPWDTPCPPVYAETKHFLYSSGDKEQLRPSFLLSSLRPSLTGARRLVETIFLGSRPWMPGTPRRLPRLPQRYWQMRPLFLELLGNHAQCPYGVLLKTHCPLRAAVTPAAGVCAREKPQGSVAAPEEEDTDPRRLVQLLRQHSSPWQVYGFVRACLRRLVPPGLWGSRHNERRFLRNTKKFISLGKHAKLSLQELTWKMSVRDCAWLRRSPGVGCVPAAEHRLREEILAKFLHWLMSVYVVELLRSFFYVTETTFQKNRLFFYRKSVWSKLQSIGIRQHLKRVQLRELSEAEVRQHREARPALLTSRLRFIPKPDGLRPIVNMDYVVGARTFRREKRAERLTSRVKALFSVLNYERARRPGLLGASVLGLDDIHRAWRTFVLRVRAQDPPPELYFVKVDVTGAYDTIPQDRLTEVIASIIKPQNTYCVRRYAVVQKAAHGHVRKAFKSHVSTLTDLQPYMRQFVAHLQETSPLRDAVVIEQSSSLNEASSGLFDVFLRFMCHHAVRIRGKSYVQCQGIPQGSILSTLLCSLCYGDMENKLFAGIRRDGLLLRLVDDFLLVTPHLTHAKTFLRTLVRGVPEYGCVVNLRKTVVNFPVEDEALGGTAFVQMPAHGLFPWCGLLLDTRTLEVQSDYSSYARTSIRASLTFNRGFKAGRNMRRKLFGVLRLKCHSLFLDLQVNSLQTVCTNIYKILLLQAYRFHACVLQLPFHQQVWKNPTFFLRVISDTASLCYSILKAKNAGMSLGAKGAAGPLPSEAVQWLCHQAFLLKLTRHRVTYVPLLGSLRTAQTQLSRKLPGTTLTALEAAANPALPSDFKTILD

| Activity [1] | fold change (FC) [2] | Structure (SMILES) | further results |
| --- | --- | --- | --- |
| – | 3 | COc1cc(/C=C/C(=O)CC(=O)/C=C/c2ccc(OCCCCC[n+]3ccccc3)c(OC)c2)ccc1O | – |
| – | 3 | COc1cc(/C=C/c2cc(/C=C/c3ccc(OCCCCC[n+]4ccccc4)c(OC)c3)on2)ccc1OCCCCC[n+]1ccccc1 | – |
| – | 3 | COc1cc(/C=C/C(=O)CC(=O)/C=C/c2ccc(O)cc2)ccc1OCCCCC[n+]1ccccc1 | – |
| Dose-dependent effect | 5 | COc1cc(/C=C/C(=O)CC(=O)/C=C/c2ccc(OCCCCC[n+]3ccccc3)c(OC)c2)ccc1OCCCCC[n+]1ccccc1 | Activity [4]: Dose-dependent effect; fold change (FC) [5]: < 5; Activity [6]: Dose-dependent effect; Activity [7]: Dose-dependent effect; Activity [8]: tde; Activity [9]: tde; inhibition (Thermus aquaticus): Active |

The next lines start with the compound.

| Structure (SMILES) | Activity [1] | fold change (FC) [2] | further results |
| --- | --- | --- | --- |
| COc1cc(CCC(O)CC(O)CCc2ccc(O)c(OC)c2)ccc1O (stereo not given) | inactive | – | – |
| O=C(/C=C/c1ccc(O)cc1)CC(=O)/C=C/c1ccc(O)cc1 | inactive | – | – |
| COc1cc(CCC(=O)CC(=O)CCc2ccc(O)c(OC)c2)ccc1O | inactive | – | – |
| COc1cc(/C=C/C(=O)CC(=O)/C=C/c2ccc(O)c(OC)c2)ccc1O | inactive | – | – |
| COc1cc(/C=C/C(=O)CC(=O)/C=C/c2ccc(OCCCCC[n+]3ccccc3)cc2)ccc1O | – | 3 | – |
| COc1cc(/C=C/C(O)=C/C(=O)/C=C/c2ccc(O)cc2)ccc1O | inactive | – | – |
| COc1cc(CC/C=C/C(=O)CCc2ccc(OCCCCC[n+]3ccccc3)c(OC)c2)ccc1OCCCCC[n+]1ccccc1 | – | – | Activity [3]: inactive |
| COc1cc(/C=C/C(=O)CC(=O)/C=C/c2ccc(OCCO)c(OC)c2)ccc1OCCO | inactive | – | – |
